Compound activity as filed in PubChem.
RGS4 act = potentiators or activators of RGS4. actives 0.92% (n = 310,000). B-score at 10 µM. AID 463111. HEK293 M3R/inducible RGS4, carbachol calcium flux Fluo4; active compounds read low;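 active = B-score of the integrated calcium signal more than 4 SD below the library mean, with starting fluorescence not abnormally high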;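 also: negative B-score means reduced calcium response which marks RGS4 activation or potentiation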
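Material: M3R-expressing HEK293 line, RGS4 induced by doxycycline | Schedule: Overnight RGS4 induction, 30 min dye load 37 °C, 20 min compound RT | Measured by: Fluo4 fluorescence kinetic imaging of calcium | Read-out: Integrated calcium ratio converted to B score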
RGS4 inh = inhibitors of human RGS4. B-score at 10 µM. actives 0.45% (n = 310,000). HEK293 M3R/RGS4 inducible, Fluo-4 calcium flux; active compounds read high; triggered by carbachol at its EC20;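 active = B-score, a plate-corrected calcium signal, over three deviations above library mean, with baseline fluorescence within five deviations of library mean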;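 also: RGS4 expression induced by doxycycline in cells with stable M3 receptor; B-score is computed from the integrated fluorescence ratio over baseline after carbachol; higher B-score means a larger calcium signal and so more RGS4 inhibition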
Target sequence (P49798 whole entry, looked up): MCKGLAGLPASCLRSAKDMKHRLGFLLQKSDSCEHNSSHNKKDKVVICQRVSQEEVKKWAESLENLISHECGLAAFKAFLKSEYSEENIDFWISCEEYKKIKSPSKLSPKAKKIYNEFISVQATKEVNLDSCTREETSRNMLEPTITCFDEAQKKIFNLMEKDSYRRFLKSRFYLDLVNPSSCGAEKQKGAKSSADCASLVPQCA
MrgX1 antag = human MrgX1 receptor antagonism, primary screen | Q96LB2 | MRGX1-HEK293 calcium flux, Fluo-4, BAM8-22 antagonism; active compounds read low | B-score at 10 µM | actives 1.3% (n = 310,000);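 active = calcium-response B-score plate-corrected more than 3 library SD below zero, starting fluorescence within 5 deviations, no agonist response on first addition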;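 also: peak minus trough fluorescence over baseline after final BAM8-22 challenge near maximal dose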
Target sequence (Q96LB2 whole entry, looked up): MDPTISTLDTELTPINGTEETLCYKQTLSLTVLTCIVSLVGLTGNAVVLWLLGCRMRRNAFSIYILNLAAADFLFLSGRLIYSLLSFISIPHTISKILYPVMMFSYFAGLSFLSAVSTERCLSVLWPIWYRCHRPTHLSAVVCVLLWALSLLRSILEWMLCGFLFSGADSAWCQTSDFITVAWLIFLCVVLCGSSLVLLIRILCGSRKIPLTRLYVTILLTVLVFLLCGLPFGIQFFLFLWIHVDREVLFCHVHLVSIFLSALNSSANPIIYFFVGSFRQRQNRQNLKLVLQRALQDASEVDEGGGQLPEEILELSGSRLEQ
MrgX1 allo act = human MrgX1 positive allosteric modulation, primary screen. Q96LB2. MrgX1-HEK293, Fluo-4 calcium flux, FDSS; active compounds read high. B-score at 10 µM. actives 0.63% (n = 310,000). AID 588675;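 active = plate-corrected calcium response at least 3 library SD above typical, normal starting fluorescence, not activating the receptor alone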;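 also: compound read alongside a low EC10 to EC30 dose of BAM8-22 agonist; peak minus trough fluorescence over baseline measured at the second addition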
MrgX1 ag = human MrgX1 receptor agonism, primary screen; Q96LB2; MrgX1-HEK293 cells, Fluo-4 calcium fluorescence, agonist mode; active compounds read high; B-score at 10 µM; actives 0.44% (n = 310,000); AID 588627;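 active = calcium response B-score plate-corrected fluorescence ratio at least 3 library SD, with starting fluorescence B-score inside 5 SD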
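Assay system: MrgX1-expressing HEK293 cells / Amount: fifteen thousand cells per well / Doses: test compound in the initial addition of three / Timing: cells plated overnight, dye loaded 0.5 h 37 °C, 0.5 h room temperature / Technique: kinetic calcium dye fluorescence, Fluo-4 NW / Control set: positive and negative controls per plate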
MrgX1 ag confirm = reconfirmed activator of human MrgX1 receptor signaling; shares compounds with MrgX1 ag; MrgX1-HEK293, Fluo-4 calcium fluorescence, FDSS; activation, % at 10 µM; actives 78% (n = 600); AID 602412;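 active = calcium signal rise, corrected for plate position, at least 3 library SD high, with starting brightness within 5 such deviations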
HEK293 Ca flux = counter-screen for MrgX1 antagonists: effect in parental HEK293 cells; shares compounds with MrgX1 antag; Fluo-4 calcium fluorescence, FDSS; fluorescence ratio F(max-min)/F0 at 10 µM; actives 2% (n = 4,000); AID 624111;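 active = duplicate-averaged calcium fluorescence ratio at least three times the standard deviation of buffer wells, a nonspecific response in parental cells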
HEK293 Ca counter = activity in parental HEK293 cells without MrgX1 | shares compounds with MrgX1 antag | parental HEK293 calcium flux, Fluo-4 fluorescence ratio; active compounds read high | fluorescence ratio F(max-min)/F0 at 10 µM | actives 0.4% (n = 4,000) | AID 624114;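 active = calcium fluorescence ratio, averaged over duplicates, at least 3 SD of the buffer-well ratio, meaning a nonspecific response in receptor-free cells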;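 also: untransfected parental HEK293 lacking MrgX1 used as counterscreen for MrgX1 allosteric activators; fluorescence change taken during the second addition on a kinetic imager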
HEK293 Ca cntr2 = MrgX1 activator counter-screen hit in parental HEK293 cells; actives 8.7% (n = 4,000); Fluo-4 calcium fluorescence (FDSS); active compounds read high; fluorescence ratio F(max-min)/F0 at 10 µM; shares compounds with MrgX1 antag;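 active = calcium fluorescence ratio at least three times the spread of buffer wells, meaning a non-specific response in parental cells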
* = called active by the depositor; i = inactive; x = no result shown. An excerpt weighted towards active compounds, which were near 3.5% of everything screened.

SMILES	RGS4 act	RGS4 inh	MrgX1 antag	MrgX1 allo act	MrgX1 ag	MrgX1 ag confirm	HEK293 Ca flux	HEK293 Ca counter	HEK293 Ca cntr2
CCCCCCCC1CC(CSC(=N)N)OC1=O (stereo unspecified)	i	i	i	i	41*	164%*	i	i	i
N#CC1(NC(=O)COC(=O)c2nc(Cl)c(Cl)c(N)c2Cl)CCCCC1	i	i	i	i	i	x	x	x	x
Fc1ccc(CCNC(=S)Nc2ccc(F)c(Cl)c2)cc1	i	i	i	i	30*	150%*	i	i	i
COc1ccc(C(=O)NC(=S)NNC(=O)c2ccc(C)cc2)cc1	-7.3*	i	i	i	149*	659%*	i	i	133*
Cc1c(/C=N/NC(N)=O)c2ccccn2c1C(=O)c1ccncc1	i	i	i	i	i	x	x	x	x
O=C1C(=O)N(Cc2cccnc2)C(c2cccc([N+](=O)[O-])c2)/C1=C(/O)c1ccc2c(c1)OCO2 (stereo unspecified)	i	i	i	i	i	x	x	x	x
Cc1nc(SCC(=O)c2ccccc2)c(C#N)c(-c2ccco2)c1C(=O)NCc1ccco1	i	i	i	i	i	x	x	x	x
Cc1ccc(-n2c(CCC(=O)O)ccc2-c2cccs2)cc1	i	i	i	i	33*	149%*	i	i	i
CCOC(=O)C1(CC2CCCCO2)CCN(Cc2cc3ccccc3[nH]2)CC1 (stereo unspecified)	i	i	i	i	113*	651%*	i	i	95*
CCOC(=O)Cn1c(=NC(=O)c2nc3ccccc3s2)sc2cc(S(N)(=O)=O)ccc21	i	i	i	i	i	x	x	x	x
COc1cc(/C=C(\C#N)C(=O)c2c[nH]c3ccccc23)cc(OC)c1O	i	i	i	i	70*	461%*	i	i	105*
CCCC(C)NC(=O)c1ccc(F)cc1 (stereo unspecified)	i	i	i	i	i	x	x	x	x
c1ccc2c(c1)[nH]c1c(N3CCSCC3)ncnc12	x	x	i	i	32*	186%*	i	i	i
COc1ccc2c(c1)cc1n2CCN=C1N	i	i	i	i	31*	138%*	i	i	i
N#CC1=C(SCc2ccccc2)NC(=O)CC1c1ccco1 (stereo unspecified)	i	i	i	i	41*	180%*	i	i	i
O=C(Cc1cccc(C(F)(F)F)c1)NCC(=O)Nc1cc(Cl)ccc1Cl	i	i	i	i	i	x	x	x	x
CNc1ccc(Br)cc(C(=O)/C=C/c2cc(OC)ccc2OC)c1=O	i	i	i	i	i	x	x	x	x
COCC(=O)c1[nH]c2ccccc2c1C	i	i	i	i	41*	196%*	i	i	i
CCOc1ccccc1NC(=O)CSc1ccc(-c2sc(C)nc2C)nn1	i	i	i	i	37*	170%*	i	i	i
Cc1ccc(NS(=O)(=O)c2ccc(C(=O)N3CC(C)CC(C)C3)cc2)cc1 (stereo unspecified)	i	i	i	i	28*	151%*	i	i	71*
O=C(Cn1nc(Cl)nc1Cl)c1ccc2c(c1)OCCO2	i	i	i	i	53*	194%*	i	i	i
Cc1occc1C(=O)NNC(=S)NC(=O)COc1ccc(Cl)cc1Cl	-9.1*	i	i	i	71*	193%*	i	i	i
CNc1nc(NCc2ccccc2)c2ccccc2n1	i	i	i	i	76*	253%*	i	i	i
CSCCC(NC(=O)c1ccco1)C(=O)OC(C)C(=O)NC(=O)NC1CCCCC1 (stereo unspecified)	i	i	i	i	92*	397%*	i	i	86*
Clc1ccc2[nH]c3c(N4CCC5(CC4)OCCO5)ncnc3c2c1	i	i	i	i	42*	238%*	i	i	50*
SMILES	RGS4 act	RGS4 inh	MrgX1 antag	MrgX1 allo act	MrgX1 ag	MrgX1 ag confirm	HEK293 Ca flux	HEK293 Ca counter	HEK293 Ca cntr2
O=C(COC(=O)c1nc(Cl)ccc1Cl)Nc1ccc2c(c1)OCO2	i	i	i	i	28*	i	i	i	i
OC(C#Cc1ccccn1)c1cccs1 (stereo unspecified)	i	i	i	i	44*	i	i	i	i
COc1cc(/C=C2\C(=N)N3N=C(S(C)(=O)=O)SC3=NC2=O)cc(OC)c1OCCOc1ccc(C)cc1	i	i	i	i	i	x	x	x	x
CCCCCC(=O)N/N=C(\C)c1ccccn1	i	i	i	i	86*	i	i	i	i
COc1cc(/C=C2\C(=N)N3N=C(C)SC3=NC2=O)cc(OC)c1OCCOc1ccccc1C	i	i	i	i	i	x	x	x	x
CCCCn1c(N)c(N(CCOC)C(=O)c2ccc3c(c2)C(=O)N(c2ccccc2C)C3=O)c(=O)[nH]c1=O	i	i	i	i	i	x	x	x	x
N#CC1=C(N)Oc2n[nH]c(-c3ccccc3)c2C12C(=O)Nc1ccccc12 (stereo unspecified)	i	i	i	i	i	x	x	x	x
NCCC(=O)N1c2ccccc2Sc2ccc(Cl)cc21	i	i	i	i	79*	244%*	i	i	i
CSc1ccccc1NC(=O)CN(C1CCCCC1)S(C)(=O)=O	i	i	i	i	i	x	x	x	x
COc1ccccc1N1CCN(C2CCCCC2NS(=O)(=O)c2ccc(Cl)cc2)CC1 (stereo unspecified)	i	i	i	i	48*	241%*	i	i	i
Cn1cnnc1SCC(=O)Nc1ccc(OCc2ccccc2)cc1	i	i	i	i	i	x	x	x	x
O=C(O)c1cccnc1SCC(=O)N1CCCc2ccccc21	i	i	i	i	36*	i	i	i	i
CCCCS(=O)(=O)Nc1ccc2c(c1)ncn2C1CCCCC1	i	i	i	i	35*	214%*	i	i	51*
